Test results from ChEMBL document CHEMBL1159325, “Pseudoirroratin A, a new cytotoxic ent-kaurene diterpene from Isodon pseudo-irrorata” (J Nat Prod, 2002).

Tests used:
Type in all cases: functional, cell-based
[1] = Cytotoxicity against human HOG.R5 cells by MTT assay
Outline: (§1)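 Cytotoxicity was run on human cell lines (Lu1, SW626, LNCaP, KB, and the HOG.R5 reporter line derived from parental HOS cells) following a previously established protocol. Camptothecin served as the positive control, and results were expressed as IC50.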

KB = experiment: Cytotoxicity against human KB cells by MTT assay; outline: as §1
Lu1 = experiment: Cytotoxicity against human Lu1 cells by MTT assay; outline: as §1
SW626 = experiment: Cytotoxicity against human SW626 cells by MTT assay; outline: as §1
LNCaP = experiment: Cytotoxicity against human LNCAP cells by MTT assay; outline: as §1
HOS = experiment: Cytotoxicity against human HOS cells by MTT assay

SMILES	IC50 [1] [nM]	IC50 (KB) [nM]	IC50 (Lu1) [nM]	IC50 (SW626) [nM]	IC50 (LNCaP) [nM]	IC50 (HOS) [nM]
CC[C@@]1(O)C(=O)OCc2c1cc1n(c2=O)Cc2cc3ccccc3nc2-1 [CAMPTOTHECIN]	28.7	28.7	28.7	28.7	86.1	
C=C1C(=O)[C@]23[C@H](O)C[C@@H]4C(C)(C)CCC[C@]45CO[C@](O)(C[C@@H]1[C@H]2O)[C@@H]53 [PSEUDOIRRORATIN A]		2590	750	570	2590	1440
